Consider 29 compounds from ChEMBL document CHEMBL4270600, “Pyrazinyl ureas revisited: 1-(3-(Benzyloxy)pyrazin-2-yl)-3-(3,4-dichlorophenyl)urea, a new blocker of Aβ-induced mPTP opening for Alzheimer's disease” (Eur J Med Chem, 2018).

The structures appear in SMILES notation.

The target of series [1] is Peptidyl-prolyl cis-trans isomerase F, mitochondrial (Mus musculus) (UniProt Q99KR7). As to the kind of experiment: Blockade of amyloid beta (1 to 42)-induced cypD-mediated mPTP opening in mouse HT22 cells assessed as green to red fluorescence ratio at 5 uM preincubated for 10 mins followed by amyloid beta (1 to 42) addition measured at 1 hr time interval for 3 hrs by JC-1 staining based fluorescence assay (reference value: 100%). The series is classed as cell-based. The method in brief:
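HT-22 mouse hippocampal cells were grown in DMEM with 10% FBS and seeded at 30,000/well the day before. They were loaded with 7.5 μM JC-1 (final) in phenol red-free Opti-MEM for 1 h 15 min at 37 °C, then PBS-washed. Test agent at 5 μM in Opti-MEM was added for 10 min at 37 °C, then 5 μM Aβ1–42 solution. Red (ex 530/em 580) and green (ex 485/em 530) fluorescence was read hourly for 3 h. The green/red ratio was expressed as percent change normalized to vehicle control (100%), from duplicate averages.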

Series [2] concerns HT-22. Description: Induction of mitochondrial energy production impairment in mouse HT22 cells assessed as ATP production at 5 uM after 7 hrs by luciferase reporter gene assay relative to control. It is filed as cell-based. As to conditions: ht-22, 7 h. In a few lines: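 HT-22 cells were seeded at 10,000/well the day before. Test agent was added as a 10 μM solution (25 μL) without Aβ and incubated 7 h at 37 °C. Cells were PBS-washed and lysed in 1% Triton X-100/TBST, and protein was measured by BCA. Equal lysate amounts were assayed for ATP by luciferase kit. Levels were expressed relative to vehicle control, from duplicate averages.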
(In general: A reporter such as luciferase makes a cellular process visible.)

The subject of series [3] is HT-22. As to the kind of experiment: Neuroprotection against amyloid beta (1 to 42)-induced deterioration of mitochondrial ATP production in mouse HT22 cells assessed as ATP recovery at 5 uM preincubated for 10 mins followed by amyloid beta (1 to 42) addition and measured after 7 hrs by luciferase reporter gene assay relative to control. The series is classed as functional. In a few lines: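 HT-22 cells were seeded at 10,000/well the day before. Test agent was added as a 10 μM solution (25 μL) for 10 min at 37 °C, then 25 μL of 10 μM Aβ1–42 solution, followed by 7 h at 37 °C. Lysates (1% Triton X-100/TBST) were equalized by BCA protein and assayed for ATP with a luciferase kit. Vehicle control was subtracted, and percent recovery was calculated against Aβ-treated vehicle control, from duplicate averages.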

Series [4] can be described thus: Cytotoxicity against mouse HT22 cells assessed as cell viability at 5 uM after 24 hrs by MTT assay relative to control. It is filed as cell-based, HT-22. Conditions: read-out: Activity. The method in brief: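 HT-22 cells were seeded at 5000/well and treated with 5 μM test agent for 24 h at 37 °C. MTT was added for 2 h at 37 °C. Formazan was dissolved in 10% Triton X-100 in isopropanol with 0.1 M HCl for 1 h at room temperature. Absorbance was read at 570 nm, vehicle control subtracted, and viability expressed as percent of control, from duplicate averages.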
(In general: Tetrazolium assays rely on reduction of a dye to a coloured formazan, in cell work by metabolically active cells.)

The target of series [5] is Voltage-gated inwardly rectifying potassium channel KCNH2 (Homo sapiens, UniProt Q12809). As to the kind of experiment: Displacement of [3H]-astemizole from human ERG expressed in HEK293 cell membranes after 1 hr by microbeta counting method. The method in brief:
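Radioligand binding used 2.5 µg HEK-293 membranes expressing human ERG in 50 mM Hepes pH 7.4, 60 mM KCl, 0.1% BSA, with 4 nM [³H]astemizole. Incubation was 1 h at room temperature, followed by filtration through PEI-presoaked filtermat and scintillation counting. Non-specific binding was defined with 0.1 µM astemizole. Each competitor was tested at 5–6 concentrations in duplicate tubes, with isotherms from two assays.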
(Displacement assays read how much labelled ligand stays bound in the presence of the test substance.)

Chain of Peptidyl-prolyl cis-trans isomerase F, mitochondrial (Mus musculus) (Q99KR7 whole entry): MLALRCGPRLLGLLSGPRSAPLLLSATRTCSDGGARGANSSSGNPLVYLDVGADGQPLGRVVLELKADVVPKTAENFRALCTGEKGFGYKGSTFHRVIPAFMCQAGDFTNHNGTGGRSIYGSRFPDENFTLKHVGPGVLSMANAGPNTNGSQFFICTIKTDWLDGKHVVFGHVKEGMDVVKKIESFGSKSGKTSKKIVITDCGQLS
Chain of Voltage-gated inwardly rectifying potassium channel KCNH2 (Q12809 whole entry): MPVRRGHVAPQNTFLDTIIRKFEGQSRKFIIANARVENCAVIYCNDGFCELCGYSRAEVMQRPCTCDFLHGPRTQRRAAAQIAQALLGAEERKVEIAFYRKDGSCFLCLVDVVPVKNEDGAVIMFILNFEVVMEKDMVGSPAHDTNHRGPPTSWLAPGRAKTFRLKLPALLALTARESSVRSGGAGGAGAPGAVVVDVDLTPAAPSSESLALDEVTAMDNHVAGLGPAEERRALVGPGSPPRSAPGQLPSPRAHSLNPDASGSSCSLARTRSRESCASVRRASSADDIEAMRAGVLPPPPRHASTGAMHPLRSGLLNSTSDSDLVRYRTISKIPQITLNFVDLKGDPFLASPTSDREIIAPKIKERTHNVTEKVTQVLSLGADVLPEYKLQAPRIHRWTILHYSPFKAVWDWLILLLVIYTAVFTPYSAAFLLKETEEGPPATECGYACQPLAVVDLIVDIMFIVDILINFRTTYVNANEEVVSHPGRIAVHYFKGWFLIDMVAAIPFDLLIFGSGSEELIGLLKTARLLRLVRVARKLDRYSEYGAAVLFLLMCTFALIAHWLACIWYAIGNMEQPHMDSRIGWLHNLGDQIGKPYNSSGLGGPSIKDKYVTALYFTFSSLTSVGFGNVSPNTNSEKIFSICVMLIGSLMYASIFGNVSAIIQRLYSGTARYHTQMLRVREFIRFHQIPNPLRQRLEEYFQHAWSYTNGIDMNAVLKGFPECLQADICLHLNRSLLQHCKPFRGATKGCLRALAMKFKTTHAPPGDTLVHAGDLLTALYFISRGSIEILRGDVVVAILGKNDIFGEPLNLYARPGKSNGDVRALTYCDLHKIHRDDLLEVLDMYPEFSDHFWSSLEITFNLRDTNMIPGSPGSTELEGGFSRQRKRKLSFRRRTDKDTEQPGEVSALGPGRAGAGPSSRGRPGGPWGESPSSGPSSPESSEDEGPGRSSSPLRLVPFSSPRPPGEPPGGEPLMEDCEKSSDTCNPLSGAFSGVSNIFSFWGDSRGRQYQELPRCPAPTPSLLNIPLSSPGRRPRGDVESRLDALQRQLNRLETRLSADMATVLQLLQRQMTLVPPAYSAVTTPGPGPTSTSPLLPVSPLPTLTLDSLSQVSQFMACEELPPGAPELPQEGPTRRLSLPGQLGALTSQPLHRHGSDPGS

For `O=C(Nc1ccccc1)Nc1nccnc1OCc1cccc(Cl)c1`, the Ratio in series [1] worked out at 59%. Turning to `O=C(Nc1ccccc1)Nc1nccnc1OCc1ccccc1Cl`, the Ratio in series [1] was determined as 39%. The Activity in series [2] was 66.9%. Regarding `NC(=O)CN1CCCC1=O` [PIRACETAM], the Activity in series [2] is given as 88%; in series [3], 127%. For the compound `O=C(Nc1cccc(F)c1)Nc1nccnc1OCc1cccc(Cl)c1`, in series [1], the Ratio was determined as 50%. Still for that read-out and setting: with `O=C(NCCCl)Nc1nccnc1OCc1ccccc1Cl` the figure was 72%. `CN1CCN(CCNC(=O)Nc2nccnc2OCc2cccc(Cl)c2)CC1`: the Ratio in series [1] is 34%. The Activity in series [2] is on record as 96.1%; in series [3], 17.7%. The corresponding values for `CC(C)(C)CC(C)(C)NC(=O)Nc1nccnc1OCc1ccc(Cl)cc1` are 35%, 85.7% and -1.7%. For `O=C(Nc1nccnc1OCc1ccc(Cl)cc1)Nc1cccc2ccccc12`, the Ratio in series [1] came out at 60%. Turning to `CC(C)(C)CC(C)(C)NC(=O)Nc1nccnc1OCc1cccc(F)c1`, in series [1], the Ratio is 29%. Also, the Activity in series [2] was 98.9%; in series [3] it was 32.9%. In the case of `CN1CCN(CCNC(=O)Nc2nccnc2OCc2ccccc2Cl)CC1`, the Ratio in series [1] amounted to 34%. Regarding `O=C(NCc1ccccc1)Nc1nccnc1OCc1ccccc1Cl`, in series [1], the Ratio was found to be 33%. Also, the values for the Activity in series [2] and in series [3] were 96.9% and 71.3%, respectively. Besides, the viability at 24 h, 5 µM in series [4] stood at 84.8%. On to `CCNC(=O)Nc1nccnc1OCc1cccc(Cl)c1`, for which, in series [1], the Ratio was determined as 60%. In the case of `CC(C)(C)NC(=O)Nc1nccnc1OCc1ccccc1Cl`, the Ratio in series [1] came to 28%. The Activity in series [2] is recorded as 55.3%. In the case of `O=C(Nc1nccnc1OCc1ccccc1)NC1CCCCCC1`, the Ratio in series [1] was found to be 33%. Besides, the Activity is 103.4% in series [2] and 45.7% in series [3]. In series [4], the viability at 24 h, 5 µM was 59%. On to `O=C(Nc1cccc(Cl)c1)Nc1nccnc1OCc1cccc(F)c1`, for which the Ratio in series [1] turned out to be 39%. The same measure, in the same setting: with `CC(C)(C)CC(C)(C)NC(=O)Nc1nccnc1OCc1ccc(F)cc1` the figure was 17%. For the compound `O=C(Nc1cccc(Cl)c1)Nc1nccnc1OCc1cccc(Cl)c1`, the Ratio in series [1] stood at 29%. In addition, the Activity in series [2] is recorded as 85.4%; in series [3], -3.5%. As to `O=C(Nc1ccccc1)Nc1nccnc1OCc1ccccc1`, the Ratio in series [1] came to 44%. One may read the IC50 as the concentration at which inhibition is half-maximal. `O=C(Nc1ccc(Cl)c(Cl)c1)Nc1nccnc1OCc1ccccc1`: the Ratio in series [1] was 29%. Besides, the Activity in series [2] was determined as 148.6%; in series [3], 71.2%. Besides, the viability at 24 h, 5 µM in series [4] was found to be 139%. The compound also displayed an IC50 in series [5] of 11.3 µM.

Regarding `CC(C)(C)NC(=O)Nc1nccnc1OCc1cccc(F)c1`, the Ratio in series [1] amounted to 55%.

As for `CC(C)(C)CC(C)(C)NC(=O)Nc1nccnc1OCc1ccccc1Cl`, the Ratio in series [1] worked out at 59%. On to `CN1CCN(CCNC(=O)Nc2nccnc2OCc2ccccc2)CC1`, for which the Ratio in series [1] worked out at 43%. Further, the Activity was determined as 97.2% in series [2] and 0.7% in series [3].

As for `CC(C)(C)CC(C)(C)NC(=O)Nc1nccnc1OCc1ccccc1`, the Ratio in series [1] worked out at 25%. Also, the results for the Activity in series [2] and in series [3] were 86% and -59%, respectively. Take `O=C(NCCN1CCNCC1)Nc1nccnc1OCc1ccccc1Cl`: the Ratio in series [1] stood at 37%. Besides, the Activity in series [2] stood at 70%. With `CC(C)(C)NC(=O)Nc1nccnc1OCc1ccccc1`, in series [1], the Ratio came to 51%. On the same count and under the same terms, with `O=C(NCCCl)Nc1nccnc1OCc1cccc(Cl)c1` the figure was 73%; with `O=C(Nc1ccccc1)Nc1nccnc1OCc1cccc(F)c1`, 30%; with `O=C(NCCCl)Nc1nccnc1OCc1ccccc1`, 53%. Still for that read-out and setting: with `O=C(Nc1cccc(Cl)c1)Nc1nccnc1OCc1ccccc1Cl` the figure was 55%.
